Experimental data taken from ChEMBL document CHEMBL4138266, “Lysine Analogue of Polymyxin B as a Significant Opportunity for Photodynamic Antimicrobial Chemotherapy” (ACS Med Chem Lett, 2018).
Active and inactive are the calls of the source. The calls are words filed in the database; no cut-off is given here.

Legend:
[1] = tested on: Pseudomonas aeruginosa; experiment: Photobactericidal activity against Pseudomonas aeruginosa assessed as live bacterial population at 1 uM incubated for 30 mins followed by 3 washings by propidium iodide staining based flow cytometry; format: functional
Outline: (§1)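 Bacteria were incubated with 1 µM conjugate for 30 min at 37 °C, washed with saline, then stained with propidium iodide (0.01 mg/mL) to assess viability. Samples were analysed by flow cytometry. Q1 is the PI-positive (permeable membrane) population; Q2 is double positive for PI and photosensitizer fluorescence.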

[2] = tested on: Staphylococcus aureus; experiment: Photobactericidal activity against Staphylococcus aureus assessed as PI-positive and PS-positive cell population at 1 uM incubated for 30 mins followed by 1 washing by propidium iodide staining based flow cytometry; format: functional; outline: as §1
[3] = tested on: Staphylococcus aureus; experiment: Photobactericidal activity against Staphylococcus aureus assessed as dead bacteria with permeable membrane at 1 uM incubated for 30 mins followed by 3 washings by propidium iodide staining based flow cytometry; format: functional; outline: as §1
[4] = tested on: Pseudomonas aeruginosa; experiment: Photobactericidal activity against Pseudomonas aeruginosa assessed as PI-positive and PS-positive cell population at 1 uM incubated for 30 mins followed by 1 washing by propidium iodide staining based flow cytometry; format: functional; outline: as §1
[5] = tested on: Escherichia coli; experiment: Bactericidal activity against Escherichia coli CIP54.8T incubated for 30 mins under dark conditions; format: organism-based; settings: 0.5 h
Outline: (§2)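 Minimal bactericidal concentration (MBC) was determined in tryptic soy medium with log-phase bacteria at 37 °C. Plates were either kept in the dark or given 20 h of white light at 4.83 mW/cm². MBC was taken as the concentration killing 99.99% of bacteria, i.e. a 4-log reduction versus the untreated control.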

[6] = tested on: Staphylococcus aureus; experiment: Photobactericidal activity against Staphylococcus aureus at 10 uM pretreated for 30 mins followed by compound wash out with subsequent irradiation with white light at 4.83 mW/cm2; format: functional, organism-based
Outline: (§3)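 Bacteria were pre-incubated with conjugate in 1X PBS (P. aeruginosa at 1 µM), then washed three times with PBS. They were irradiated with white LED light (4.83 mW/cm²; 7 J/cm² corresponds to 24 min) at 37 °C. Survival, as % of initial density, was plotted against cumulative light fluence.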

[7] = tested on: Pseudomonas aeruginosa; experiment: Photobactericidal activity against Pseudomonas aeruginosa assessed as dead bacteria with permeable membrane at 1 uM incubated for 30 mins followed by 1 washing by propidium iodide staining based flow cytometry; format: functional; outline: as §1
[8] = tested on: Staphylococcus aureus; experiment: Photobactericidal activity against Staphylococcus aureus assessed as live bacterial population at 1 uM incubated for 30 mins followed by 3 washings by propidium iodide staining based flow cytometry; format: functional; outline: as §1
[9] = tested on: Pseudomonas aeruginosa; experiment: Photobactericidal activity against Pseudomonas aeruginosa at 1 uM pretreated for 30 mins followed by compound wash out with subsequent irradiation with white light at 4.83 mW/cm2; format: functional, organism-based; outline: as §3
[10] = tested on: Pseudomonas aeruginosa; experiment: Photobactericidal activity against Pseudomonas aeruginosa assessed as PI-positive and PS-positive cell population at 1 uM incubated for 30 mins followed by 3 washings by propidium iodide staining based flow cytometry; format: functional; outline: as §1
[11] = tested on: Pseudomonas aeruginosa; experiment: Photobactericidal activity against Pseudomonas aeruginosa assessed as live bacterial cells with membrane integrity loss at 1 uM incubated for 30 mins followed by 3 washings by propidium iodide staining based flow cytometry; format: functional; outline: as §1
[12] = tested on: Escherichia coli; experiment: Photobactericidal activity against Escherichia coli assessed as PI-positive and PS-positive cell population at 1 uM incubated for 30 mins followed by 3 washings by propidium iodide staining based flow cytometry; format: functional; outline: as §1
[13] = tested on: Escherichia coli; experiment: Photobactericidal activity against Escherichia coli assessed as dead bacteria with permeable membrane at 1 uM incubated for 30 mins followed by 1 washing by propidium iodide staining based flow cytometry; format: functional; outline: as §1
[14] = tested on: Escherichia coli; experiment: Photobactericidal activity against Escherichia coli assessed as live bacterial cells with membrane integrity loss at 1 uM incubated for 30 mins followed by 1 washing by propidium iodide staining based flow cytometry; format: functional; outline: as §1
[15] = tested on: Escherichia coli; experiment: Photobactericidal activity against Escherichia coli assessed as dead bacteria with permeable membrane at 1 uM incubated for 30 mins followed by 3 washings by propidium iodide staining based flow cytometry; format: functional; outline: as §1
[16] = tested on: NHDF; experiment: Cytotoxicity against human NHDF cells assessed as reduction in cell viability at 5 to 5000 nM irradiated with white light at 4.83 mW/cm2 for 2 hrs measured after 24 hrs by MTT assay; format: cell-based; settings: 5 µM
[17] = tested on: Escherichia coli; experiment: Photobactericidal activity against Escherichia coli at 10 uM pretreated for 30 mins followed by compound wash out with subsequent irradiation with white light at 4.83 mW/cm2; format: functional, organism-based; outline: as §3
[18] = tested on: Escherichia coli; experiment: Photobactericidal activity against Escherichia coli assessed as live bacterial cells with membrane integrity loss at 1 uM incubated for 30 mins followed by 3 washings by propidium iodide staining based flow cytometry; format: functional; outline: as §1
[19] = tested on: Escherichia coli; experiment: Photobactericidal activity against Escherichia coli assessed as PI-positive and PS-positive cell population at 1 uM incubated for 30 mins followed by 1 washing by propidium iodide staining based flow cytometry; format: functional; outline: as §1
[20] = tested on: Escherichia coli; experiment: Photobactericidal activity against Escherichia coli assessed as live bacterial population at 1 uM incubated for 30 mins followed by 3 washings by propidium iodide staining based flow cytometry; format: functional; outline: as §1
[21] = tested on: NHDF; experiment: Cytotoxicity against human NHDF cells assessed as reduction in cell viability at 5 to 5000 nM incubated under dark conditions for 2 hrs measured after 24 hrs by MTT assay; format: cell-based; settings: 5 µM
[22] = tested on: Staphylococcus aureus; experiment: Photobactericidal activity against Staphylococcus aureus assessed as live bacterial cells with membrane integrity loss at 1 uM incubated for 30 mins followed by 3 washings by propidium iodide staining based flow cytometry; format: functional; outline: as §1
[23] = tested on: Staphylococcus aureus; experiment: Photobactericidal activity against Staphylococcus aureus at 1 uM after 30 mins by confocal laser scanning microscopy; format: functional, organism-based
Outline: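 S. aureus inoculum was suspended in 1 µM conjugate for 30 min at 37 °C, washed three times with PBS, and imaged by confocal laser scanning microscopy at 100X to visualise bacteria-associated fluorescence.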

[24] = tested on: Pseudomonas aeruginosa; experiment: Photobactericidal activity against Pseudomonas aeruginosa assessed as live bacterial population at 1 uM incubated for 30 mins followed by 1 washing by propidium iodide staining based flow cytometry; format: functional; outline: as §1
[25] = tested on: Staphylococcus aureus; experiment: Photobactericidal activity against Staphylococcus aureus assessed as live bacterial cells with membrane integrity loss at 1 uM incubated for 30 mins followed by 1 washing by propidium iodide staining based flow cytometry; format: functional; outline: as §1
[26] = tested on: Pseudomonas aeruginosa; experiment: Photobactericidal activity against Pseudomonas aeruginosa CIP76110 irradiated with white light at 4.83 mW/cm2 for 20 hrs; format: functional; settings: CIP76110, light or radiation study; outline: as §2
[27] = tested on: Staphylococcus aureus; experiment: Photobactericidal activity against Staphylococcus aureus assessed as dead bacteria with permeable membrane at 1 uM incubated for 30 mins followed by 1 washing by propidium iodide staining based flow cytometry; format: functional; outline: as §1
[28] = tested on: Pseudomonas aeruginosa; experiment: Photobactericidal activity against Pseudomonas aeruginosa assessed as dead bacteria with permeable membrane at 1 uM incubated for 30 mins followed by 3 washings by propidium iodide staining based flow cytometry; format: functional; outline: as §1
[29] = tested on: Staphylococcus aureus; experiment: Photobactericidal activity against Staphylococcus aureus assessed as live bacterial population at 1 uM incubated for 30 mins followed by 1 washing by propidium iodide staining based flow cytometry; format: functional; outline: as §1
[30] = tested on: Pseudomonas aeruginosa; experiment: Bactericidal activity against Pseudomonas aeruginosa CIP76110 incubated for 30 mins under dark conditions; format: organism-based; settings: 0.5 h; outline: as §2
[31] = tested on: Escherichia coli; experiment: Photobactericidal activity against Escherichia coli CIP54.8T irradiated with white light at 4.83 mW/cm2 for 20 hrs; format: functional; settings: light or radiation study; outline: as §2
[32] = tested on: Staphylococcus aureus; experiment: Photobactericidal activity against Staphylococcus aureus CIP76.25 irradiated with white light at 4.83 mW/cm2 for 20 hrs; format: functional; settings: CIP76.25, light or radiation study; outline: as §2
[33] = tested on: Pseudomonas aeruginosa; experiment: Photobactericidal activity against Pseudomonas aeruginosa assessed as live bacterial cells with membrane integrity loss at 1 uM incubated for 30 mins followed by 1 washing by propidium iodide staining based flow cytometry; format: functional; outline: as §1
[34] = tested on: Escherichia coli; experiment: Photobactericidal activity against Escherichia coli assessed as live bacterial population at 1 uM incubated for 30 mins followed by 1 washing by propidium iodide staining based flow cytometry; format: functional; outline: as §1
[35] = tested on: Staphylococcus aureus; experiment: Photobactericidal activity against Staphylococcus aureus assessed as PI-positive and PS-positive cell population at 1 uM incubated for 30 mins followed by 3 washings by propidium iodide staining based flow cytometry; format: functional; outline: as §1
[36] = tested on: Escherichia coli; experiment: Photobactericidal activity against Escherichia coli pretreated for 30 mins followed by compound wash out with subsequent irradiation with white light at 4.83 mW/cm2; format: functional, organism-based; outline: as §3
[37] = tested on: Pseudomonas aeruginosa; experiment: Photobactericidal activity against Pseudomonas aeruginosa pretreated for 30 mins followed by compound wash out with subsequent irradiation with white light at 4.83 mW/cm2; format: functional, organism-based; outline: as §3
[38] = tested on: Staphylococcus aureus; experiment: Photobactericidal activity against Staphylococcus aureus pretreated for 30 mins followed by compound wash out with subsequent irradiation with white light at 4.83 mW/cm2; format: functional, organism-based; outline: as §3

Compound: CCCCCCCC(=O)N[C@@H](CSC1CC(=O)N(CCCCCC(=O)Nc2ccc(-c3c4nc(c(-c5cc[n+](C)cc5)c5ccc([nH]5)c(-c5cc[n+](C)cc5)c5nc(c(-c6cc[n+](C)cc6)c6ccc3[nH]6)C=C5)C=C4)cc2)C1=O)C(=O)N[C@H](C(=O)N[C@@H](CCCCN)C(=O)N[C@H]1CCNC(=O)[C@H]([C@@H](C)O)NC(=O)[C@H](CCCCN)NC(=O)[C@H](CCCCN)NC(=O)[C@H](CC(C)C)NC(=O)[C@@H](Cc2ccccc2)NC(=O)[C@H](CCCCN)NC1=O)[C@@H](C)O.[I-].[I-].[I-] (stereo partly drawn)
- Activity [1]: 31.6%
- Activity [2]: 3.2%
- Activity [3]: 4.4%
- Activity [4]: 43.1%
- MBC [5]: 25 µM
- Activity [6]: Active
- Activity [7]: 19.3%
- Activity [8]: 70.8%
- Activity [9]: Active
- Activity [10]: 28.9%
- Activity [11]: 1.9%
- Activity [12]: 22.8%
- Activity [13]: 1.8%
- Activity [14]: 14.6%
- Activity [15]: 5.2%
- Activity [16]: Non-Toxic
- Activity [17]: Active
- Activity [18]: 9.6%
- Activity [19]: 14%
- Activity [20]: 62.5%
- Activity [21]: Non-Toxic
- Activity [22]: 19%
- Activity [23]: Active
- Activity [24]: 34.6%
- Activity [25]: 19.7%
- MBC [26]: 8 µM
- Activity [27]: 1.6%
- Activity [28]: 37.7%
- Activity [29]: 75.6%
- MBC [30]: > 100 µM
- MBC [31]: 0.8 µM
- MBC [32]: 1.2 µM
- Activity [33]: 3%
- Activity [34]: 69.7%
- Activity [35]: 5.8%

Compound: CCCCCCCC(=O)N[C@@H](CSC1CC(=O)N(CCCCCC(=O)Nc2ccc(-c3c4nc(c(-c5cc[n+](C)cc5)c5ccc([nH]5)c(-c5cc[n+](C)cc5)c5nc(c(-c6cc[n+](C)cc6)c6ccc3[nH]6)C=C5)C=C4)cc2)C1=O)C(=O)N[C@H](C(=O)N[C@@H](CCN)C(=O)N[C@H]1CCNC(=O)[C@H]([C@@H](C)O)NC(=O)[C@H](CCN)NC(=O)[C@H](CCN)NC(=O)[C@H](CC(C)C)NC(=O)[C@@H](Cc2ccccc2)NC(=O)[C@H](CCN)NC1=O)[C@@H](C)O.[I-].[I-].[I-] (stereo partly drawn)
- Activity [4]: 80%
- MBC [5]: 1.2 to 5 µM
- Activity [36]: Active
- Activity [16]: Non-Toxic
- Activity [21]: Non-Toxic
- Activity [37]: Active
- Activity [23]: Active
- MBC [26]: 2.5 µM
- Activity [38]: Active
- MBC [30]: 10 µM
- MBC [31]: 0.5 µM
- MBC [32]: 0.8 µM
- Activity [33]: 80%
